Assay results as given in ChEMBL document CHEMBL4049426, “Identification of the Clinical Candidate (R)-(1-(4-Fluorophenyl)-6-((1-methyl-1H-pyrazol-4-yl)sulfonyl)-4,4a,5,6,7,8-hexahydro-1H-pyrazolo[3,4-g]isoquinolin-4a-yl)(4-(trifluoromethyl)pyridin-2-yl)methanone (CORT125134): A Selective Glucocorticoid Receptor (GR) Antagonist” (J Med Chem, 2017).
Activity calls are given as the source filed them. No cut-off for these calls is given here.

Assays:
[1] = biological target: Cytochrome P450 3A4 (Homo sapiens, UniProt P08684); assay: Induction of CYP3A4 in human hepatocytes; assay type: ADME, cell-based
[2] = test system: Rattus norvegicus; assay: (§1) In vivo antagonist activity at glucocorticoid receptor in Sprague-Dawley rat cortisone model of exogenous Cushing's syndrome assessed as inhibition of plasma insulin levels at 30 mg/kg, po bid via gavage for 6 days pretreated for 12 hrs followed by cortisone 21-acetate treatment measured 24 hrs after last cortisone 21-acetate treatment; assay type: functional, organism-based
Outline: (§2)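 Male Sprague Dawley rats (200-250g), 3-day vehicle baseline, groups of eight. Compound as suspension in DMSO:Tween 80:0.5% HPMC 10:0.1:89.9, oral gavage twice daily for 6 days; cortisone 21-acetate 30mg/kg s.c. daily in 1% methylcellulose. Tail-vein blood 24 h after last cortisone (12 h after last compound); glucose by clinical reagent, insulin by ultrasensitive rat ELISA.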

[3] = biological target: T1, Cytochrome P450 2B6 (Homo sapiens, UniProt P20813); assay: Induction of CYP2B6 in human hepatocytes; assay type: ADME, cell-based
T1 sequence (P20813 whole entry): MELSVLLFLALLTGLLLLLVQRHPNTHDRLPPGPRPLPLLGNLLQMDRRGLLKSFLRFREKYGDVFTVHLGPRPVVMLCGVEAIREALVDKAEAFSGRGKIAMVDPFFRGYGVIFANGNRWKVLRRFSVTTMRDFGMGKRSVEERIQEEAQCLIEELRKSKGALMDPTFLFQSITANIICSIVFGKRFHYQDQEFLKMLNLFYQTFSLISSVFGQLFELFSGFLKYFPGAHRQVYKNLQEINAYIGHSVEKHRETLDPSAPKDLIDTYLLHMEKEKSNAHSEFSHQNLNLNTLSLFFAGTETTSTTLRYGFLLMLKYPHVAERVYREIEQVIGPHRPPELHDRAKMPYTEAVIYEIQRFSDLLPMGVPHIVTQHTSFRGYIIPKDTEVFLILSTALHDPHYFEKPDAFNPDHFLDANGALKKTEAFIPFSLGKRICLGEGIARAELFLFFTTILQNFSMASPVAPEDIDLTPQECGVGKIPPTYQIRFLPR

[4] = test system: Rattus norvegicus; assay: as §1, with “rat” for “rat cortisone model of exogenous Cushing's syndrome”, “reduction in cortisone-induced” for “inhibition of”, “glucose” for “insulin”; assay type: functional, organism-based; outline: as §2
[5] = test system: Rattus norvegicus; assay: as §1, with “7.5” for “30”; assay type: functional, organism-based
Outline: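 Male Sprague Dawley rats (200-250 g) got vehicle daily for a 3-day baseline, then groups of eight were dosed. Test agent was suspended in DMSO:Tween 80:0.5% HPMC (10:0.1:89.9) and given by oral gavage twice daily for 6 days. Cortisone 21-acetate was given at 30 mg/kg s.c. once daily in 1% methylcellulose. Tail-vein blood was taken 24 h after the last cortisone dose (12 h after the last test dose). Glucose was read with a clinical reagent and insulin by rat ELISA.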

[6] = biological target: T2, Glucocorticoid receptor (Homo sapiens) (UniProt P04150); assay: Displacement of fluormone GS Red from human glucocorticoid receptor at 1 uM after 4 hrs by fluorescence polarization assay relative to control
T2 sequence (whole entry): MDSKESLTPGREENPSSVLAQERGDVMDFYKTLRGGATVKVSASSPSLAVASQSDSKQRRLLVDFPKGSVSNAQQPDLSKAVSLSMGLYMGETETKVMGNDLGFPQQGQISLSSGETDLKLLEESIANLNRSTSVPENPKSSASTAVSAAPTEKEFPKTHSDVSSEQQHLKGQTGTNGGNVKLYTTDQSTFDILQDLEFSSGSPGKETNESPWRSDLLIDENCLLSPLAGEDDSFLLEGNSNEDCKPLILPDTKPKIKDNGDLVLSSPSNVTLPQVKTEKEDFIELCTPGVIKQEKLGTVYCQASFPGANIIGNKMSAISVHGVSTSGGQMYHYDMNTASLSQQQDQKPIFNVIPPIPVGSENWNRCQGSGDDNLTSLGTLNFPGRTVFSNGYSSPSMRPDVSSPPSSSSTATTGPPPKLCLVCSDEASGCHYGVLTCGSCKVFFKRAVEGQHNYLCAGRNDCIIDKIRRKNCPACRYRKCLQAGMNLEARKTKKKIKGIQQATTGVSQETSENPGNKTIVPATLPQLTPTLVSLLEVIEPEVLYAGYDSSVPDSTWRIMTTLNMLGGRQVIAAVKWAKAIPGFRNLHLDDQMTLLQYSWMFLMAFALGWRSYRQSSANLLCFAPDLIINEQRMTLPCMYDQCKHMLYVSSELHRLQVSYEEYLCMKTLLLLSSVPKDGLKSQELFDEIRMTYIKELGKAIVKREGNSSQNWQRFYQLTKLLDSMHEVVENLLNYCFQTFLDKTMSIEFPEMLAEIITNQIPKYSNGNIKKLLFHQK

[7] = biological target: T2, Glucocorticoid receptor (Homo sapiens); assay: Agonist activity at glucocorticoid receptor in human HepG2 cells assessed as induction of tyrosine amino transferase activity measured after 20 hrs; assay type: cell-based; conditions: in the assay text read “primary hepatocytes” for “HepG2 cells”
Outline: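 HepG2 cells in charcoal-stripped FBS RPMI, 25,000 cells/well, 24 h; assay media with 10 µM forskolin. 30 min pre-incubation in 0.1% DMSO, then compound (8-point half-log, 10 µM to 0.003 µM final) for 20 h at 37°C. TAT in lysate with tyrosine, alpha-ketoglutarate and pyridoxal phosphate, 2 h at 37°C, KOH stop, A340. EC50 from 4-parameter fit of % activation of basal TAT.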

[8] = biological target: T3, Cytochrome P450 2C8 (Homo sapiens, UniProt P10632); assay: Inhibition of CYP2C8 (unknown origin)
T3 sequence (P10632 whole entry): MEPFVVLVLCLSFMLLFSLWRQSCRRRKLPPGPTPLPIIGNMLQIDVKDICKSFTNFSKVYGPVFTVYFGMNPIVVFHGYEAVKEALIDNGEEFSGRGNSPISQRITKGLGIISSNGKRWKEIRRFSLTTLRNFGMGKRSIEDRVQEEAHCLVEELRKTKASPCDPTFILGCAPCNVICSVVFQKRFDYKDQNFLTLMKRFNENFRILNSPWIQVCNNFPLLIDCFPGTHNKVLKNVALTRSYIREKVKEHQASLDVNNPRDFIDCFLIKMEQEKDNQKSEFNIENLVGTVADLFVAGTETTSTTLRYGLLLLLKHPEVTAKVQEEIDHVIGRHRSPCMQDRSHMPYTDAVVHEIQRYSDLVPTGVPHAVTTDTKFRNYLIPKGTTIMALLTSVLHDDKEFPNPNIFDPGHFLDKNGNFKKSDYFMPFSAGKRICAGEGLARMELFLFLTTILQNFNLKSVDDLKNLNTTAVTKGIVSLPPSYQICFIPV

Sequence of Cytochrome P450 3A4 (P08684 whole entry): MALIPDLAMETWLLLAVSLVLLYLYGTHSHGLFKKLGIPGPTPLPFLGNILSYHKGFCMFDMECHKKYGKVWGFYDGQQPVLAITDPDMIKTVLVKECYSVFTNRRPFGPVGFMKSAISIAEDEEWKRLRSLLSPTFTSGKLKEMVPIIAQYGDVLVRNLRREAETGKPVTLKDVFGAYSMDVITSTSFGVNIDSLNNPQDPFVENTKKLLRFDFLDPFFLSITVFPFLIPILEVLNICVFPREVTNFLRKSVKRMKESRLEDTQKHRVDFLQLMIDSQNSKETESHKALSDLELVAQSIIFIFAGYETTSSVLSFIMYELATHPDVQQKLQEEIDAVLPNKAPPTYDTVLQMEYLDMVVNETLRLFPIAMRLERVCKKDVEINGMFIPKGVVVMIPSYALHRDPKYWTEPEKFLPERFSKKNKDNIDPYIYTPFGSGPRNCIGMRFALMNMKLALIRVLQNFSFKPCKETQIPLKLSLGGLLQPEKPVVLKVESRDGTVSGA

In the case of `Cn1cc(S(=O)(=O)N2CCC3=Cc4c(cnn4-c4ccc(F)cc4)C[C@]3(C(=O)c3cc(C(F)(F)F)ccn3)C2)cn1` [RELACORILANT], the Activity [1] is reported as “Not Active”, the inhibition [2] is reported as “Active” and the Activity [3] is reported as “Not Active”. The inhibition [4] was “Active”, the inhibition [5] was “Active” and the inhibition [6] was 100%. The Emax [7] was 0% and the IC50 [8] was 210 nM.
